KCNK9 block: KCNK9 potassium channel inhibitors, primary screen, HEK293 cells, thallium flux; AID 488922, 2010; hit rate 1.2% among 310,000; B-score at 10 µM; Potassium channel subfamily K member 9 (Homo sapiens), Q9NPC2; FluxOR thallium flux fluorescence; stronger effect = lower value;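 active = ratio B-score over 3 SD below the library mean, with starting fluorescence within 5 SD of its mean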;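 also: negative B-score means less thallium flux so channel inhibition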
hERG rescue: hERG rescue from dofetilide block, primary screen, cell-based, CHO-hERG, FluxOR thallium flux, dofetilide IC70; activation (rescue from dofetilide block), less the hit threshold, % at 10 µM; dofetilide IC70 present; Voltage-gated inwardly rectifying potassium channel KCNH2 (Homo sapiens), Q12809; hit rate 0.51% among 310,000;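 active = activation above the mean of controls blocked by dofetilide plus 5 SD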;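 also: thallium influx through hERG after potassium depolarization seen as dye fluorescence rise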
Kir21 block: inhibitors of mouse Kir2.1 inward-rectifier potassium channel; Inward rectifier potassium channel 2 (Mus musculus), P35561; hit rate 0.85% among 310,000; B-score at 10 µM; HEK293-Kir2.1, FluxOR thallium flux fluorescence; stronger effect = lower value;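 active = fluorescence ratio B-score at or below minus 3 SD of library scores, with starting-brightness B-score within 2 SD, cut at about -4.2 in these data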;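 also: channel flux triggered by added potassium and thallium sulfate stimulus; B-score of peak minus minimum fluorescence over baseline after thallium stimulus; more negative B-score means stronger Kir2.1 block with less thallium influx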
KCNQ1 act: potentiators or activators of KCNQ1 channel, primary screen, cell-based, thallium flux, high-throughput; CHO-K1 KCNQ1, thallium flux FluxOR fluorescence; stronger effect = higher value; B-score at 10 µM; hit rate 0.35% among 310,000;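 active = fluorescence ratio B-score, a plate-corrected score, at least three library SD, with initial intensity B-score within 5 SD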
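Doses: Single concentration per compound, DMSO matched to controls | Test system: KCNQ1-transfected CHO-K1 cells | Timing: 90 min dye loading and 20 min compound exposure, both at room temperature | Measured by: Kinetic FluxOR thallium fluorescence, 10-s 1-Hz baseline, 110-s post-stimulus read | Medium: Assay buffer with matched DMSO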
KCNQ1 inh: inhibitors of human KCNQ1 channel, primary screen, cell-based, thallium flux, high-throughput; CHO-K1 KCNQ1, FluxOR thallium flux fluorescence; stronger effect = higher value; hit rate 1.3% among 310,000; B-score at 10 µM; Potassium voltage-gated channel subfamily KQT member 1 (Homo sapiens), P51787;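 active = compounds whose thallium flux B-score, printed positive for inhibition, exceeds three library SD while starting fluorescence stays within three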;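 also: channel opened by potassium depolarization with thallium stimulus after 20 min compound exposure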
KCNK3 block: human KCNK3 channel inhibitors, primary screen, CHO cells, FluxOR thallium flux, B-score; hit rate 0.84% among 340,000; B-score at 10 µM; AID 602410, 2012; FluxOR fluorescence; stronger effect = lower value;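 active = B-score under library mean minus 4 SD, starting fluorescence ratio at most library mean plus 5 SD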;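 also: more negative B-score means stronger inhibition of thallium flux through KCNK3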
KCNQ1 block val: KCNQ1 potassium channel inhibitors, confirmation, cell-based, Tl flux, duplicate. inhibition, % at 10 µM. AID 588353, 2011. hit rate 93% among 1,600. shares compounds with KCNQ1 inh. KCNQ1 cell line, FluxOR thallium flux fluorescence;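 active = primary screen active, with duplicate mean exceeding buffer control mean plus 3 SD of buffer wells, cut at about 28% in these data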
CHO KCNQ1 ctr: thallium flux effects in parental CHO cells, counter-screen for KCNQ1 inhibitor project, cell-based, Tl flux | shares compounds with KCNQ1 inh | hit rate 21% among 1,600 | parental CHO-K1, FluxOR thallium flux fluorescence ratio; stronger effect = lower value; zero means no signal rise above baseline | fluorescence ratio (Tl flux) at 10 µM | AID 588366, 2011;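 active = mean of duplicate thallium-flux fluorescence ratios in parental host cells more than 5 SD below the buffer control mean, cut at about 0.38 in these data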;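 also: ratio is peak minus minimum fluorescence divided by baseline fluorescence; actives read low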
KCNQ1 APC inh: KCNQ1 channel inhibitors, confirmation, orthogonal assay, cell-based, automated electrophysiology; AID 624120, 2012; shares compounds with KCNQ1 inh; calls only at 10 µM; hit rate 20% among 490; KCNQ1-CHO cells, automated patch clamp current;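 active = KCNQ1 current drop exceeding 3 SD of negative control wells, seen in both duplicate runs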;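 also: steady state current during a 2 s step from -80 to +40 mV; negative values mean current inhibition and positive values mean potentiation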
KCNQ2 inh: KCNQ2 channel inhibition, selectivity assay for KCNQ1 inhibitor project, cell-based | shares compounds with KCNQ1 inh | KCNQ2 cells, FluxOR thallium flux fluorescence | inhibition, % at 10 µM | hit rate 71% among 1,600;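 active = mean percent inhibition of the KCNQ2 thallium signal more than 5 SD above the buffer-only control wells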;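 also: KCNQ2 expressed in CHO cells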
KCNQ1 KCNE1 spec: KCNQ1/KCNE1 channel inhibition, selectivity assay for KCNQ1 inhibitor project, CHO-K1 cells, thallium flux, FluxOR | shares compounds with KCNQ1 inh | FluxOR thallium flux fluorescence | inhibition, % at 10 µM | hit rate 77% among 1,600 | AID 652147, 2013;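 active = mean percent inhibition of duplicate wells above the buffer-only control mean plus 3 SD of those controls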
Target sequence (P51787 whole entry, looked up): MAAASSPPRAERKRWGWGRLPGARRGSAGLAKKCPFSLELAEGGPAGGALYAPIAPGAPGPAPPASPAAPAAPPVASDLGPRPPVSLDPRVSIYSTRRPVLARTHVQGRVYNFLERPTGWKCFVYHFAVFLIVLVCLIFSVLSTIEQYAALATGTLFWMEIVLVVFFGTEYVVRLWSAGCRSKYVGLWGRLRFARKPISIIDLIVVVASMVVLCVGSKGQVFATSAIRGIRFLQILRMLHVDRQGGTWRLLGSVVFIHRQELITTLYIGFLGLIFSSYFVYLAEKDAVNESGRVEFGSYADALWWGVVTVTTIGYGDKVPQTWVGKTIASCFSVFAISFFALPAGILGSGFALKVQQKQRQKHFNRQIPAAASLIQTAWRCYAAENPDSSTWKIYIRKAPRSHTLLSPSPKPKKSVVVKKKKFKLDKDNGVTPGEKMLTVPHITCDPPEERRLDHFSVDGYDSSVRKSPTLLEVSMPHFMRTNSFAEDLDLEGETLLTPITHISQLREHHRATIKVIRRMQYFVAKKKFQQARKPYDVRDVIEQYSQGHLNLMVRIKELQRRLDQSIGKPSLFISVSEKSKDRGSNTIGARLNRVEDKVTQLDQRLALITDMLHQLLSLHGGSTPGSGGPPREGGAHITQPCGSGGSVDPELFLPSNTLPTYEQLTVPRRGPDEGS
KCNK9 inh conf: KCNK9 potassium channel inhibitors, confirmation, HEK293 cells, thallium flux, duplicate. hit rate 43% among 4,900. inhibition, % at 10 µM. shares compounds with KCNK9 block. FluxOR thallium flux fluorescence;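 active = thallium signal inhibited by more than 5 SD of the compound-free buffer control wells, on both duplicate plates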
Kir21 sel: mouse Kir2.1 channel inhibition, confirmation, selectivity assay for KCNK9 modulator project, cell-based, HEK293, thallium flux | shares compounds with KCNK9 block | Kir2.1 cells, FluxOR thallium flux fluorescence | inhibition, % at 10 µM | hit rate 4% among 4,900;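 active = thallium signal drop more than 5 SD beyond the mean of the no-compound control wells, seen in both duplicate plates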;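 also: signal is fluorescence rise after thallium addition divided by baseline fluorescence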
KCNK9 uninduced: thallium flux in non-induced HEK293 cells, confirmation, counter-screen for KCNK9 inhibitor project, cell-based, second counter screen, non-induced KCNK9-HEK293; shares compounds with KCNK9 block; FluxOR thallium flux; inhibition, % at 10 µM; hit rate 40% among 4,900;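 active = thallium signal drop beyond 5 SD of the untreated control mean, on both duplicate plates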
Numbers stand for hits; n = inactive; x = no result shown; + = active, no number. A selection: hits, their analogues and other compounds. The true share with any hit is near 3.8%.

SMILES	KCNK9 block	hERG rescue	Kir21 block	KCNQ1 act	KCNQ1 inh	KCNK3 block	KCNQ1 block val	CHO KCNQ1 ctr	KCNQ2 inh	KCNQ1 KCNE1 spec	others
CCCn1c2c(c(O)c(C(=O)Nc3ccc(OC)cc3)c1=O)CCCC2	n	n	n	n	7	n	94	n	78%	104%	KCNQ1 APC inh=n
O=C(CSc1nc(-c2ccc(Cl)cc2)[nH]c(=O)n1)Nc1cccc(Cl)c1	n	n	n	n	7	n	115.5	n	n	n	KCNQ1 APC inh=n;KCNK9 inh conf=n;Kir21 sel=n;KCNK9 uninduced=n
COc1ccc(N2CCN(C(=O)c3cc(C)on3)CC2)cc1	n	n	n	n	n	n	x	x	x	x
Cc1ccc(-c2ccc(C(=O)O)[nH]2)cc1	n	n	n	n	n	n	x	x	x	x
Cc1csc(NC(=O)c2sc3nc(-c4cccs4)ccc3c2N)n1	n	n	n	n	16	x	124	0.24	n	n
COc1cc(CN2CCCC(N3CCN(c4ccccc4C)CC3)C2)cc(Cl)c1O (stereo not drawn)	n	n	n	n	n	n	x	x	x	x	KCNK9 inh conf=n;Kir21 sel=n;KCNK9 uninduced=n
COc1ccc(S(=O)(=O)N2CCN(c3cccc(C)c3C)CC2)cc1	n	n	n	n	9	n	+	0.35	n	n	KCNK9 inh conf=n;Kir21 sel=n;KCNK9 uninduced=n
Cc1nc(NS(=O)(=O)c2ccc(Cl)s2)c2c3c(sc2n1)CCCC3	n	n	n	n	7	n	79.0	n	n	66.0%	KCNK9 inh conf=n;Kir21 sel=n;KCNK9 uninduced=n
N=c1c2ccccc2nc2n1CCCCCCCCCCC2	n	n	n	n	n	n	x	x	x	x
CC(C)c1ccc(NC(=S)NCc2ccc3c(c2)OCO3)cc1	n	n	n	n	8	n	81.5	n	n	61.0%
CC(C)(C)OC(=O)N[C@@H](Cc1ccccc1)c1nnc(S(=O)(=O)Cc2cccc(F)c2)o1	n	n	n	n	n	x	x	x	x	x
c1ccc(Cc2nnc(N3CCCCC3)c3ccccc23)cc1	n	n	n	n	n	n	x	x	x	x	KCNK9 inh conf=n;Kir21 sel=n;KCNK9 uninduced=n
Cn1c2ccccc2c2cc(/C=N/NC(=O)c3cc(O)cc(O)c3)ccc21	n	n	n	n	n	n	x	x	x	x
CC(C)CC(C(=O)Nc1oc(-c2ccco2)c(-c2ccco2)c1C#N)N1C(=O)c2ccccc2C1=O (stereo not drawn)	-10.7	n	n	n	9	-10.9	112.0	n	88.3%	65.0%	KCNQ1 APC inh=n;KCNK9 inh conf=71.5%;Kir21 sel=n;KCNK9 uninduced=26.5%
COc1cc(NS(=O)(=O)c2ccc(OC)c(C)c2C)c(OC)cc1Cl	n	n	n	n	n	n	x	x	x	x
Cc1ccc(NC(=O)c2ccc(=O)n(CC(=O)Nc3ccccc3)n2)cc1	n	n	n	n	n	n	x	x	x	x
Cc1onc(-c2ccccc2)c1C(=O)Nc1nc(-c2ccc(F)c(F)c2)cs1	n	n	n	n	7	n	103.5	n	109.0%	120.0%	KCNQ1 APC inh=n
O=C(Nc1ccc(Cl)c(Cl)c1)N1CCSC1c1ccco1 (stereo not drawn)	-11.2	n	n	n	10	n	111.0	0.368	n	118.5%	KCNK9 inh conf=53.0%;Kir21 sel=n;KCNK9 uninduced=n
CCc1c(C)nc2nc(SCc3ccccc3Cl)[nH]n2c1=O	n	n	n	n	9	n	85.0	n	68.7%	34.0%
O=C(CNC(=O)c1ccc(C(F)(F)F)cc1)NC1CC1	x	x	x	x	x	n	x	x	x	x
O=C(NCc1ccccc1Cl)c1cc(=O)[nH]c2ccccc12	n	n	n	n	n	n	x	x	x	x
S=C(NCC1CCCCC1)Nc1ccc(Oc2ccccc2)cc1	n	n	n	n	9	n	81	n	65%	n
Cc1cc(C(=O)Nc2ccc(Cl)cc2)c(C)n1Cc1cccs1	n	n	n	n	n	n	x	x	x	x	KCNK9 inh conf=n;Kir21 sel=n;KCNK9 uninduced=n
CCN(CC)S(=O)(=O)c1cccc(NC(=O)Nc2cccc(C(F)(F)F)c2)c1	n	n	n	n	11	n	158.0	0.302	121.0%	127.0%	KCNK9 inh conf=n;Kir21 sel=n;KCNK9 uninduced=n
N#Cc1c(N)nc2c(c1-c1ccc3c(c1)OCO3)CCc1ccccc1-2	-11	n	n	n	13	n	120	0.35	109%	181%	KCNK9 inh conf=31%;Kir21 sel=n;KCNK9 uninduced=30%
SMILES	KCNK9 block	hERG rescue	Kir21 block	KCNQ1 act	KCNQ1 inh	KCNK3 block	KCNQ1 block val	CHO KCNQ1 ctr	KCNQ2 inh	KCNQ1 KCNE1 spec	others
CCOC(=O)c1ccccc1NC(=S)N1CCN(C2CCCCC2)CC1	n	n	n	n	n	n	x	x	x	x
NNC(=O)c1sccc1OCc1ccc(Cl)cc1Cl	n	n	n	n	n	n	x	x	x	x
CC(NC1CCCC1)c1ccccc1 (stereo not drawn)	n	n	n	n	n	n	x	x	x	x
CC1CCC(C(C)C)C(OC(=O)COC(=O)c2ccc(N)cc2)C1 (stereo not drawn)	n	n	n	n	n	n	x	x	x	x	KCNK9 inh conf=n;Kir21 sel=n;KCNK9 uninduced=n
O=C(c1cc(COc2c(F)cccc2F)on1)N1CCC(c2ccccc2Cl)C1 (stereo not drawn)	n	n	n	n	n	n	x	x	x	x	KCNK9 inh conf=n;Kir21 sel=43%;KCNK9 uninduced=n
CC(C)Cn1c2c(c(O)c(C(=O)Nc3nccs3)c1=O)CCCC2	-8.3	n	n	n	7	n	100	n	112%	166%	KCNQ1 APC inh=n;KCNK9 inh conf=44%;Kir21 sel=n;KCNK9 uninduced=27%
COc1cc(NC(=O)C(=O)NNC(=O)C2CCCCC2)c(OC)cc1Cl	n	n	n	n	n	n	x	x	x	x
O=C(O)C(Cc1ccccc1)N1C(=O)c2ccccc2C1=O (stereo not drawn)	n	n	n	n	n	n	x	x	x	x
